We go through one molecule from ChEMBL document CHEMBL2203099, “Identification of a crucial amino acid in the helix position 6.51 of human tachykinin neurokinin 1 and 3 receptors contributing to the insurmountable mode of antagonism by dual NK₁/NK₃ antagonists” (J Med Chem, 2012).

For assay [1], the system named is T1, Neuromedin-K receptor (Homo sapiens), P29371 [Y315F].
T1 sequence (whole entry): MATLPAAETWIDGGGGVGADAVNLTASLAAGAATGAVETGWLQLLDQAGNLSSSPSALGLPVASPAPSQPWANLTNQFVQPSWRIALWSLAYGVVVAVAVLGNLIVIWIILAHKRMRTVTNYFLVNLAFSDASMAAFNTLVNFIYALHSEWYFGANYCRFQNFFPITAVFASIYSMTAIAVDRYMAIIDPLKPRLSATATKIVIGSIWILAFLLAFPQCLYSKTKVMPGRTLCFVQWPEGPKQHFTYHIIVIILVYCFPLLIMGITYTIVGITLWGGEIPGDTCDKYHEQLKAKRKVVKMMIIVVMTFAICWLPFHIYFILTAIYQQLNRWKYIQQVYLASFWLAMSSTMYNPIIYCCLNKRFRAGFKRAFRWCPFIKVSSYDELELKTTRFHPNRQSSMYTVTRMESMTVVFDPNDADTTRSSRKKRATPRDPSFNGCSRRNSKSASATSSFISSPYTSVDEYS
In words: Noncompetitive inhibition at human NK3 Y315F6.51 mutant expressed in HEK293 cells assessed as decrease in [MePhe7]NKB-induced [3H]IP accumulation after 20 mins. Type of assay: cell-based. The method in brief: (§1)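 HEK293 cells transiently expressing human NK3 WT or mutant, labeled with myo-[³H]inositol in LiCl buffer. Antagonist preincubated 20 min at 37 °C, then [MePhe⁷]NKB (0.01 nM–1 μM) added for 45 min at 37 °C. [³H]IP read by SPA beads. Schild analysis of EC50 shift and Emax depression across increasing antagonist concentrations gives pA2, slope and mode of antagonism.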

In assay [2] the test system is T2, Neuromedin-K receptor (Homo sapiens), P29371 [H316W].
T2 sequence (whole entry): T1 sequence (whole entry) with F315Y, H316W
Description: Antagonist activity at human NK3 H316W6.52 mutant expressed in HEK293 cells assessed as decrease in [MePhe7]NKB-induced [3H]IP accumulation after 20 mins. Format: functional, cell-based. The method in brief: as §1

Assay [3] concerns the target T3, Substance-P receptor (Homo sapiens, UniProt P25103). Description: Noncompetitive inhibition of wild type human NK1 receptor expressed in HEK293 cells assessed as decrease in SP1-induced [3H]IP accumulation after 20 mins. Type of assay: cell-based.
Assay [4] concerns the target Neuromedin-K receptor (Homo sapiens, UniProt P29371, Y247F). Description: Displacement of radioligand [3H]osanetant at human NK3 Y247F mutant expressed in HEK293 cells. Format: cell-based.
In assay [5] the target is Neuromedin-K receptor (Homo sapiens, UniProt P29371, Y247W). In words: Displacement of radioligand [3H]osanetant at human NK3 Y247W mutant expressed in HEK293 cells. Format: cell-based.
Neuromedin-K receptor (Homo sapiens, UniProt P29371, Y247W), sequence (P29371 whole entry Y247W): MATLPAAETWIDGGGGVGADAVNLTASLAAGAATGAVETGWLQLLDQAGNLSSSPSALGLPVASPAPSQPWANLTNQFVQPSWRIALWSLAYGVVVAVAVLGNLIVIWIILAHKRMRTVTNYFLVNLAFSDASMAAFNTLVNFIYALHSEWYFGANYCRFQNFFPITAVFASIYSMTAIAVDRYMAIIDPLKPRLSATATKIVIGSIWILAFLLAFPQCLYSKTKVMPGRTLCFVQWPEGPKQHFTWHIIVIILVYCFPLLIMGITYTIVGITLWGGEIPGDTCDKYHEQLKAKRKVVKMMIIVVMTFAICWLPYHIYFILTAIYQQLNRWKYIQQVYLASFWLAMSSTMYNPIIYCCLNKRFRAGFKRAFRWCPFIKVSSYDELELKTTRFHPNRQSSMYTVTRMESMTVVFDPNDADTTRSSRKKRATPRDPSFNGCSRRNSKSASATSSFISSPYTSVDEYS
In assay [6] the target is T4, Neuromedin-K receptor (Homo sapiens, UniProt P29371).
T4 sequence (P29371 whole entry): T1 sequence (whole entry) with F315Y
In words: Displacement of [3H]osanetant from wild type human NK3 receptor expressed in HEK293 cells. Type of assay: cell-based. For orientation: Displacement assays read how much labelled ligand stays bound in the presence of the test substance.

Assay [7] relates to HEK293. In words: Selectivity ratio of Ki for human NK3 Y247F mutant expressed in HEK293 cells to Ki for wild type human NK3 receptor expressed in HEK293 cells. Type of assay: cell-based.
Assay [8] concerns HEK293. In words: Selectivity ratio of Ki for human NK3 H316W mutant expressed in HEK293 cells to Ki for wild type human NK3 receptor expressed in HEK293 cells. Type of assay: cell-based.
Assay [9] deals with T5, Neuromedin-K receptor (Homo sapiens) (UniProt P29371).
T5 sequence (whole entry): T1 sequence (whole entry) with F315Y
Description: Noncompetitive inhibition at wild type human NK3 expressed in HEK293 cells assessed as decrease in [MePhe7]NKB-induced [3H]IP accumulation after 20 mins. Type of assay: cell-based. In short, it runs like this: as §1

Assay [10] deals with HEK293. Description: Selectivity ratio of Ki for human NK3 Y247W mutant expressed in HEK293 cells to Ki for wild type human NK3 receptor expressed in HEK293 cells. Type of assay: cell-based.
Assay [11] deals with Neuromedin-K receptor (Homo sapiens, UniProt P29371, H316W). Description: Displacement of radioligand [3H]osanetant at human NK3 H316W mutant expressed in HEK293 cells. Type of assay: cell-based.
Neuromedin-K receptor (Homo sapiens, UniProt P29371, H316W), sequence (P29371 whole entry H316W): as the sequence (P29371 whole entry Y247W) above, with W247Y, H316W counted along it
In assay [12] the test system is HEK293. In words: Selectivity ratio of Ki for wild type human NK3 receptor expressed in HEK293 cells to Ki for human NK3 Y315F6.51 mutant expressed in HEK293 cells. Type of assay: cell-based.
Assay [13] deals with T3, Substance-P receptor. Description: Displacement of radioligand [3H]SP from wild type human NK1 receptor expressed in HEK293 cells. Format: cell-based. In short, it runs like this: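 Membranes from transiently transfected HEK293 cells, 2.5 μg protein/well, in 50 mM HEPES pH 7.4 with 3 mM MnCl2, phosphoramidon, leupeptin and 0.04% BSA. 10 competitor concentrations (0.0003–10 μM), 90 min at rt. Nonspecific binding with 10 μM NK1 antagonist. Filtration, then scintillation counting. Ki by Cheng–Prusoff. Three experiments, each in duplicate.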

The target in assay [14] is Neuromedin-K receptor (Homo sapiens, UniProt P29371, Y315F). In words: Displacement of radioligand [3H]osanetant at human NK3 Y315F6.51 mutant expressed in HEK293 cells. Type of assay: cell-based.
Assay [15] deals with T4, Neuromedin-K receptor. Description: Binding affinity to wild type human NK3 receptor.

Where a chain is given by its changes, count along the chain named. Active and inactive are the calls of the source. No cut-off for these calls is given here.

T3 sequence (P25103 whole entry): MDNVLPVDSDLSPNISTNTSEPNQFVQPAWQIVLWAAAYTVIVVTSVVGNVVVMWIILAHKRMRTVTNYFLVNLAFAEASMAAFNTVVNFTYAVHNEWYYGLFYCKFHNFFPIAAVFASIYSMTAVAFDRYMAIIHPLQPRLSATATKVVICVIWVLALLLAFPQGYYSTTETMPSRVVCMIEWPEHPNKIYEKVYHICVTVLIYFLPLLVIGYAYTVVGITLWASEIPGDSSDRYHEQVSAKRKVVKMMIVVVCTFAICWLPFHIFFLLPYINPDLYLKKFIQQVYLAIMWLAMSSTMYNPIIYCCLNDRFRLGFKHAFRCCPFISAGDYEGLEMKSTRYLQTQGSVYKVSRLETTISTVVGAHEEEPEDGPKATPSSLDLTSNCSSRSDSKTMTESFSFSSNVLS
Neuromedin-K receptor (Homo sapiens, UniProt P29371, Y247F), sequence (P29371 whole entry Y247F): as the sequence (P29371 whole entry Y247W) above, with W247F counted along it

Broadly, the Ki is the dissociation constant of the complex between target and ligand, obtained from inhibition or displacement. Regarding `Cc1cc(F)ccc1-c1cc(N2CC[C@H](O)[C@H]2CO)ncc1N(C)C(=O)C(C)(C)c1cc(C(F)(F)F)cc(C(F)(F)F)c1`, the inhibition result in assay [1], in assay [3] and in assay [9] was “Active” in each case. Moreover, the result in [2] was inactive. Also, the Ki in assay [4] was 3.9 nM; in [5], 3.4 nM; in [6] it was 2.9 nM; in assay [11], 2010 nM; in assay [13] it was 0.7 nM; in assay [14], 0.7 nM. The same molecule gave a Ki in [15] of 2.9 nM. The Ratio Ki in [7] was found to be 1.3; in assay [8] it was 693; in assay [10], 1.2; in [12], 4.1.
